Tests used:
[1] = target: Mitogen-activated protein kinase 14 (Homo sapiens, UniProt Q16539); test: Inhibition of p38 alpha
[2] = Metabolic stability in rat liver microsomes at 2 uM; format: ADME, Microsome; details: read-out: Stability
[3] = Metabolic stability in human liver microsomes at 2 uM; format: ADME, Microsome; details: read-out: Stability
[4] = test system: Rattus norvegicus; test: Inhibition of LPS-stimulated TNFalpha release Lewis rat at 5 mg/kg after 4 hrs by ELISA; format: functional
Outline: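 Male Lewis rats were pre-dosed with compound at set times before an iv lipopolysaccharide challenge. Blood was taken 1.5 h after challenge and TNF-α levels were measured by ELISA.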

Mitogen-activated protein kinase 14, sequence (Q16539 whole entry): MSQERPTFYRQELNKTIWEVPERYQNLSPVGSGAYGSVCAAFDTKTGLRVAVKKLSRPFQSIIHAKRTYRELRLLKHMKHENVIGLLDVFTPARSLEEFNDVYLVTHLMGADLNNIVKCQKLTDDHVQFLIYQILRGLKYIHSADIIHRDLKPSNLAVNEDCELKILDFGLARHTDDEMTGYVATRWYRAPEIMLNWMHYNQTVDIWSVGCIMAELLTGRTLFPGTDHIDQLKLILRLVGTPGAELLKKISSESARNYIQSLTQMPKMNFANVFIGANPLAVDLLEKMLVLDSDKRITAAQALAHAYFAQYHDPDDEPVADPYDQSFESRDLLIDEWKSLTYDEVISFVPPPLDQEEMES

Compound	IC50 [1]	remaining at 2 µM [2]	remaining at 2 µM [3]	inhibition in vivo at 5 mg/kg [4]
Fc1ccc(Sc2ccc3nnc(-c4ccc(F)cc4F)n3c2)c(F)c1	0.0072 µM	–	–	–
CC(C)c1nnc2cc(Cl)c(Sc3ccc(F)cc3F)cn12	–	37%	71%	–
O=C(O)c1ccc(-c2nnc3ccc(Sc4ccc(F)cc4F)cn23)cc1	1.17 µM	–	–	–
CC(C)c1nnc2ccc(Sc3ccc(F)cc3C(F)(F)F)cn12	> 10 µM	–	–	–
Fc1ccc(Sc2ccc3nnc(C4CCNCC4)n3c2)c(F)c1	3.77 µM	–	–	–
CC(C)c1nnc2ccc(Sc3ccc(Br)cc3C(F)(F)F)cn12	> 10 µM	–	–	–
CC(C)c1nnc2ccc(C(=O)c3ccc(F)cc3F)cn12	1.05 µM	88%	74%	–
CC(C)c1nnc2ccc(C(=O)Cc3cc(F)cc(F)c3)cn12	7.37 µM	–	–	–
CC(C)c1nnc2cc(Cl)c(Sc3ccc(F)cc3F)c(Br)n12	–	9%	24%	–
CC(C)c1nnc2ccc(CCc3ccc(F)cc3F)cn12	0.085 µM	54%	53%	–

Continued, in another order:

IC50 [1]	remaining at 2 µM [2]	remaining at 2 µM [3]	Compound	inhibition in vivo at 5 mg/kg [4]
–	46%	89%	CC(C)c1nnc2ccc(Sc3ccc(F)cc3F)cn12	61%
0.322 µM	–	–	COC(=O)c1ccc(-c2nnc3ccc(Sc4ccc(F)cc4F)cn23)cc1	–
–	23%	65%	CC(C)c1nnc2ccc(Sc3ccc(F)cc3F)c(Cl)n12	–
> 10 µM	–	–	CC(C)c1nnc2ccc(C(=O)Nc3cc(F)cc(F)c3)cn12	–
–	20%	39%	CC(C)c1nnc2cc(Cl)c(Sc3ccc(F)cc3F)c(Cl)n12	–
8.24 µM	–	–	CC(C)c1nnc2ccc(Sc3ccc(Cl)cc3Cl)cn12	–
–	100%	100%	CC(C)c1nnc2ccc([S+]([O-])c3ccc(F)cc3F)cn12 (centres undefined)	–
> 10 µM	–	–	CC(C)c1nnc2ccc(S(=O)(=O)c3ccc(F)cc3F)cn12	–

— ChEMBL document CHEMBL1153207, “Continued exploration of the triazolopyridine scaffold as a platform for p38 MAP kinase inhibition” (Bioorg Med Chem Lett, 2010)
